OXTR ag: activates the human oxytocin receptor. hit rate 0.32% among 320,000. activation, % at 3 µM. CHO-OTR cells, Fluo-8 calcium fluorescence; normalized: DMSO 0%, oxytocin 100%. AID 2435;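 active = activation above the mean of all tested compounds plus 3 SD, cutoff set per screening run, cut at about 20% in these data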;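 note: peak over basal fluorescence ratio from a 100 s FLIPR kinetic read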
V1R ag counter: counter-screen for oxytocin receptor agonists: human V1a receptor agonists; AID 2797; hit rate 0.25% among 320,000; activation, % at 3 µM; CHO-V1R cells, Fluo-8 calcium fluorescence, agonist mode; 0% DMSO, 100% 3 nM vasopressin;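 active = activation above the mean activation of all tested compounds plus 3 SD, per screening run, cut at about 20% in these data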;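 note: signal is peak over basal fluorescence ratio across a 100 second FLIPR read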
Target sequence (P37288 whole entry, looked up): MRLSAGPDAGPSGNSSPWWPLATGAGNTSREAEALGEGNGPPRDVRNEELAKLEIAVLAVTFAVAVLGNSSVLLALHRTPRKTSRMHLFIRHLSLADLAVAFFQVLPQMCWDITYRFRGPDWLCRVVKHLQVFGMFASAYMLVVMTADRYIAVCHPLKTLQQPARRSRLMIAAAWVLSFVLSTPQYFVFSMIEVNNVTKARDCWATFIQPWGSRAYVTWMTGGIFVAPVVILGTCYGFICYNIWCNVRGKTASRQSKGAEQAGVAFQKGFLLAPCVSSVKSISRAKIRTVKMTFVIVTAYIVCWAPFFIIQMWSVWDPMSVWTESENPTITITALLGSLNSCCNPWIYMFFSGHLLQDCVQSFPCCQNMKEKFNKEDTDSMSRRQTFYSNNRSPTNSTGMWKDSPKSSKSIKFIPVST
TAAR1 agonist: human TAAR1 agonism | hit rate 0.99% among 360,000 | activation, % at 3 µM | Q96RJ0 | CHO RD-HGA16 TAAR1, Fluo-8 calcium fluorescence; vehicle wells 0%, saturating PEA agonist 100% | AID 624467;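 active = activation above the mean activation of all test compounds in the run plus 3 SD, cut at about 38% in these data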
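System: CHO-derived RD-HGA16 cells with stable Gα16 and human TAAR1 / Times: 17-24 h plating, Fluo-8 75 min 37 °C, 30 min RT / Technique: calcium-sensitive Fluo-8 signal, excitation 470-495, emission 515-575 nm / Measure: % activation relative to PEA EC100 response / Benchmarks: DMSO and PEA EC100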
TAAR1 antagonist: antagonists of human TAAR1 | CHO RD-HGA16 TAAR1, Fluo-8 calcium fluorescence, antagonist | inhibition, % at 3 µM | hit rate 1.5% among 360,000 | AID 624466;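 active = inhibition above a per-plate cutoff, the mean inhibition of test compounds on that plate plus 3 SD, cut at about 49% in these data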
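Test system: RD-HGA16 CHO cells with stable hTAAR1 and Gα16 / Probe or stimulus: EC80 β-phenethylamine stimulus / Times: seeding 17-24 h prior, 75-min 37 °C, 30-min RT dye loading / Detection: Fluo-8 calcium-sensitive fluorescence / Read-out basis: % inhibition scaled between DMSO and EC80 PEA controls / Repeats: singlicate, one well per test compound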
OXTR potentiate: potentiates the human oxytocin receptor response; CHO-OTR cells, Fluo-8 calcium fluorescence, potentiator mode; 0% = oxytocin EC15, 100% = EC100; activation, % at 3 µM; hit rate 0.061% among 320,000;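 active = activation above that plate's cutoff, the mean activation of tested compounds plus 3 SD, cut at about 6.6% in these data, passing the limit was not always enough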
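Assay system: CHO-OTR cells, human receptor / Also added: oxytocin at about EC15, sub-maximal agonist stimulus / Dosing: single dose, 3.0 µM nominal final compound concentration / Incubation: 6 min pre-incubation, 100 s read / Technique: Fluo-8 calcium dye fluorescence / Read-out: % activation vs EC15 and EC100 oxytocin / Benchmarks: EC15 oxytocin low, 75 nM oxytocin high / Replicates: singlicate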
TAAR1 ag conf: human TAAR1 agonism, confirmed; hit rate 82% among 2,400; shares compounds with TAAR1 agonist; activation, % at 3 µM; CHO RD-HGA16 TAAR1, Fluo-8 calcium fluorescence; scaled: DMSO 0%, maximal phenethylamine 100%; AID 651783;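 active = activation above a cutoff set at the run's mean compound activation plus 3 SD, cut at about 39% in these data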
Ga16 ag counter: counter-screen for TAAR1 agonists: nonselective agonists in parental cells; shares compounds with TAAR1 agonist; CHO-Ga16 parental, Fluo-8 calcium fluorescence; normalized to maximal ATP response, DMSO zero; activation, % at 3 µM; hit rate 50% among 2,400;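 active = activation above the run cutoff, the mean activation over all tested wells plus 3 SD, cut at about 12% in these data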
TAAR1 desens: TAAR1 response desensitization, agonist counter-screen; shares compounds with TAAR1 agonist; CHO RD-HGA16 hTAAR1, Fluo-8 calcium, beta-PEA response inhibition; inhibition, % at 3 µM; hit rate 46% among 2,400; AID 651951;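 active = inhibition above the run cutoff, the mean inhibition of all test compounds plus 3 SD, cut at about 49% in these data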;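 note: beta-PEA stimulus applied at its EC80; loss of beta-PEA calcium signal after compound pretreatment read as receptor desensitization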
Ga16 antag count: nonselective Ga16 antagonist in TAAR1 agonist counter-screen | shares compounds with TAAR1 agonist | CHO-Ga16 ATP-induced calcium, Fluo-8 fluorescence | inhibition, % at 3 µM | hit rate 39% among 2,400 | AID 651952;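 active = inhibition above the plate's mean compound inhibition plus 3 SD, computed per plate, cut at about 22% in these data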
Each line names hits and unclear results; the compound was inactive in the other large screens (follow-up assays come after a bar, where shown). Hits are enriched below; roughly 2.3% of the tested compounds scored in any of these assays.

S=C1NCCN1	none
CC(NC1=NCCS1)c1ccccc1 (stereo unspecified)	none (no result: TAAR1 agonist, TAAR1 antagonist) | Ga16 ag counter inactive | Ga16 antag count inactive
CC(Cc1ccccc1)N(C)CC1C(=O)C2CCC1C2 (stereo unspecified)	TAAR1 agonist 56.4 (no result: OXTR ag, V1R ag counter, OXTR potentiate) | TAAR1 ag conf 50.9 | Ga16 ag counter inactive | TAAR1 desens inactive | Ga16 antag count inactive
NNP(=O)(CC(=O)c1ccccc1)c1ccccc1 (stereo unspecified)	none
O=C(NCCN1CCC2(CC1)C(=O)NCN2c1ccccc1)c1ccc(OC(F)(F)F)cc1	TAAR1 agonist 53.6, TAAR1 antagonist 96.2 (no result: OXTR ag, V1R ag counter, OXTR potentiate) | TAAR1 ag conf 44.6 | Ga16 ag counter 40.5 | TAAR1 desens 101.8 | Ga16 antag count 98.3
O=C(NCCN1CCC2(CC1)C(=O)NCN2c1ccccc1)C(c1ccccc1)c1ccccc1	TAAR1 agonist 58.2, TAAR1 antagonist 93.3 (no result: OXTR ag, V1R ag counter, OXTR potentiate) | TAAR1 ag conf inactive | Ga16 ag counter 23.8 | TAAR1 desens 76.0 | Ga16 antag count 62.4
CN1C[C@H](CO)C=C2c3cccc4[nH]cc(c34)C[C@H]21	TAAR1 agonist 64, TAAR1 antagonist 64 | TAAR1 ag conf 92 | Ga16 ag counter inactive | TAAR1 desens 85 | Ga16 antag count inactive
COc1cc(C(O)CN)ccc1O (stereo unspecified)	none
Cc1cccc(CCNCc2cc3ccc(C)cc3[nH]c2=O)c1	TAAR1 agonist 82.8, TAAR1 antagonist 70.4 | TAAR1 ag conf 99.7 | Ga16 ag counter inactive | TAAR1 desens 93.0 | Ga16 antag count inactive
CC(C)[C@H]1C(=O)N2CCC[C@H]2[C@]2(O)O[C@](NC(=O)[C@@H]3C=C4c5cccc6[nH]cc(c56)C[C@H]4N(C)C3)(C(C)C)C(=O)N12	none (no result: TAAR1 agonist, TAAR1 antagonist)
COc1cc(/C=C/[N+](=O)[O-])ccc1O	none
CCC1(C)OC(c2ccccc2)=C/C(=C/C=C2C(=O)NC(=O)NC2=O)O1 (stereo unspecified)	TAAR1 agonist 70.2, TAAR1 antagonist 67.9 (no result: OXTR ag, V1R ag counter, OXTR potentiate) | TAAR1 ag conf inactive | Ga16 ag counter 23.7 | TAAR1 desens inactive | Ga16 antag count 41.9
Cc1ccc(S(=O)(=O)N2CC3CC(C2)c2cccc(=O)n2C3)cc1 (stereo unspecified)	none
CCC(=NCCc1ccccc1)c1c(O)[nH]c(=O)[nH]c1=O	none (no result: TAAR1 agonist, TAAR1 antagonist) | Ga16 ag counter inactive | Ga16 antag count inactive
CCN(CC)c1ccc(/C=C/[N+](=O)[O-])cc1	OXTR ag 42, V1R ag counter 73, TAAR1 agonist 227, TAAR1 antagonist 90 | TAAR1 ag conf 51 | Ga16 ag counter 58 | TAAR1 desens 51 | Ga16 antag count 59
CN1CCN(c2nc([N+](=O)[O-])nn2C)CC1	none
Cc1ccc(C(=O)NCCN2CCC3(CC2)C(=O)NCN3c2ccccc2)cc1	TAAR1 agonist 86.5, TAAR1 antagonist 98.7 (no result: OXTR ag, V1R ag counter, OXTR potentiate) | TAAR1 ag conf 52.8 | Ga16 ag counter 41.2 | TAAR1 desens 98.2 | Ga16 antag count 83.9
